For test [1], the target named is T1, Polyunsaturated fatty acid 5-lipoxygenase (Homo sapiens, UniProt P09917).
T1 sequence (P09917 whole entry): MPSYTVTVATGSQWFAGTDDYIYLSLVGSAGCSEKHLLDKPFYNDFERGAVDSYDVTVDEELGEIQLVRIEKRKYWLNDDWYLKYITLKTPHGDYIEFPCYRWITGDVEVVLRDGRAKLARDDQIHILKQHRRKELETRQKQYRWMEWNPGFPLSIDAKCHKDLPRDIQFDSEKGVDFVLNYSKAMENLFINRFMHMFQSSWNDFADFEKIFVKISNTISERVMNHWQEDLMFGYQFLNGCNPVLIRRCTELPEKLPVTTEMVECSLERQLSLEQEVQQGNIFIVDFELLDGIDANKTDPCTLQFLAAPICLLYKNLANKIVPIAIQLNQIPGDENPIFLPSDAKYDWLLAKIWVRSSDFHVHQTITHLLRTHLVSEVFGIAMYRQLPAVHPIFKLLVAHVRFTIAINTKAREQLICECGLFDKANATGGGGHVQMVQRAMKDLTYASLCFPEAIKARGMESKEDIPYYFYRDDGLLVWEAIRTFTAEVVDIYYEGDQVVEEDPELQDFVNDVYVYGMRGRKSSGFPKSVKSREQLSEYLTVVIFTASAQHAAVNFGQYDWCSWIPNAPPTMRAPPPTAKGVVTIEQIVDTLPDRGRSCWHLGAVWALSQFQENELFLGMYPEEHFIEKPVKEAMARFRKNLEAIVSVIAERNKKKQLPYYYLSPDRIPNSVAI
Kind of test: In vitro inhibition of polymorphonuclear leukocyte derived human 5-lipoxygenase. An outline of the steps:
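PMNs from venous blood of healthy volunteers, isolated by dextran sedimentation and Percoll gradient (>90% pure) and held in Ca/Mg PBS with 1 mg/mL glucose and 1 μM indomethacin. Challenged with calcium ionophore and [14C]arachidonic acid for 3 min. 5-HETE measured by TLC and scintillation counting; IC50 read graphically.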

Another test concerns Cavia porcellus. Kind of test: In vivo inhibitory activity against guinea pig systemic anaphylaxis when administered a compound dose (200 mg/kg) perorally. Type of test: functional. To be noted: po. In outline:
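Male Hartley guinea pigs sensitised ip with ovalbumin (2.7 mg/kg) plus LPS adjuvant, then challenged 2 weeks later with 1% ovalbumin aerosol for 30 s. Pretreated with pyrilamine, indomethacin and propranolol 20 min before challenge. Compound given in PEG 400 1 h before challenge.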

The target in test [2] is T2, Polyunsaturated fatty acid 5-lipoxygenase (Rattus norvegicus, UniProt P12527).
T2 sequence (P12527 whole entry): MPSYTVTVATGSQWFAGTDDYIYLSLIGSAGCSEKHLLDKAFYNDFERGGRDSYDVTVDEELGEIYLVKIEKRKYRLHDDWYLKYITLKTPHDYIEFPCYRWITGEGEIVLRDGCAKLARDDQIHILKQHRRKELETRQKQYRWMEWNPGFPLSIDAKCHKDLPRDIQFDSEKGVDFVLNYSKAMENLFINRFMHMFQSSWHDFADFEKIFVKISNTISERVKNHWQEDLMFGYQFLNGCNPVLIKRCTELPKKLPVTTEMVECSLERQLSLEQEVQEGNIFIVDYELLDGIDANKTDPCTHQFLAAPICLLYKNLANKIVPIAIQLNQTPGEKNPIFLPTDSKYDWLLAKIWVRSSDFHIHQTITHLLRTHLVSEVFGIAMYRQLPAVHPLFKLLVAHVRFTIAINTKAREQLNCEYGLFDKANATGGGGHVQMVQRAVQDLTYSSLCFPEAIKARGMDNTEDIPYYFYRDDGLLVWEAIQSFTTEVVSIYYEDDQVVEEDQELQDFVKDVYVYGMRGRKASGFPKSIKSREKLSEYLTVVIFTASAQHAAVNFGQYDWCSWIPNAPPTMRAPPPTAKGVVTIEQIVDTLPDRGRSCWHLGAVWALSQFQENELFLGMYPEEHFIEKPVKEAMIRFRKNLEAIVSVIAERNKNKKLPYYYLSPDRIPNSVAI
As to the kind of experiment: In vitro inhibition of rat polymorphonuclear leukocyte 5-lipoxygenase. An outline of the steps:
(§1)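 Intact glycogen-elicited peritoneal PMNs pooled from 4–5 Sprague-Dawley rats (250 g), preincubated 5 min at 30 °C with compound in DMSO (≤0.1% final) plus 1 μM indomethacin. Challenge with [14C]arachidonic acid (4 μM) and A23187 (0.8 μM) for 3 min. Extraction, TLC, 5-HETE by scintillation counting.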

Another test has as its system Mus musculus. Kind of test: In vivo inhibition of mouse ear inflammation. The test is classed as functional. Also on record: concentration or dose not given beside the values. In outline: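 Compound or ethanol vehicle applied topically to one ear of male DBA/2J mice 60 min before arachidonic acid (2 mg/ear). […] Groups of 5 mice.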
Test [3] concerns the target T3, Cyclooxygenase (Rattus norvegicus) (UniProt P35355+Q63921). As to the kind of experiment: Inhibition of Prostaglandin G/H synthase in rat polymorphonuclear leukocytes. Type of test: cell-based. On the set-up: concentration or dose not given beside the values. To be noted: concentration not given here. In outline:
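Homogenate of glycogen-elicited rat peritoneal PMNs in 0.1 M Tris-HCl pH 8.2 with 10 μM NDGA, preincubated 5 min at 37 °C with compound (≤0.1% DMSO). [14C]arachidonic acid (8 μM) added with 4 mM glutathione and epinephrine; 10 min reaction. TxB2 and PGF2α separated by TLC and counted.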

The target in test [4] is T3, Cyclooxygenase (Rattus norvegicus). Kind of test: In vitro inhibitory activity against rat polymorphonuclear leukocyte Prostaglandin G/H synthase at 100 uM. The test is classed as protein assay. In outline:
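Glycogen-elicited peritoneal PMNs from Sprague-Dawley rats were homogenized at 0 °C in 0.1 M Tris-HCl pH 8.2 with 10 μM NDGA. Compound (DMSO ≤0.1%) was preincubated 5 min at 37 °C, then 8 μM [14C]arachidonic acid with 4 mM glutathione and epinephrine was added for 10 min. TxB2 and PGF2α were measured by TLC and scintillation counting.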

The target of test [5] is T4, Polyunsaturated fatty acid 5-lipoxygenase (Rattus norvegicus) (UniProt P12527).
T4 sequence (whole entry): T2 sequence (P12527 whole entry)
As to the kind of experiment: In vitro inhibitory activity against polymorphonuclear leukocyte 5-lipoxygenase in rat cell at 10 uM. In outline: as §1

For test [6], the target named is T5, Polyunsaturated fatty acid 5-lipoxygenase (Homo sapiens) (UniProt P09917).
T5 sequence (whole entry): T1 sequence (P09917 whole entry)
As to the kind of experiment: In vitro inhibitory activity against polymorphonuclear leukocyte 5-lipoxygenase in human cell at 10 uM. In outline: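 Human PMNs from venous blood of a healthy volunteer (EDTA) were purified by dextran sedimentation, a Percoll gradient and NH4Cl red-cell lysis (>90% pure). They were held in Ca/Mg PBS with 1 mg/mL glucose and 1 μM indomethacin, then challenged with A23187 (0.8 μM) and [14C]arachidonic acid (4 μM) for 3 min. 5-HETE was measured by TLC and scintillation counting.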

In test [7] the target is T6, Arachidonate 12-lipoxygenase (Rattus norvegicus) (UniProt Q02759).
T6 sequence (whole entry): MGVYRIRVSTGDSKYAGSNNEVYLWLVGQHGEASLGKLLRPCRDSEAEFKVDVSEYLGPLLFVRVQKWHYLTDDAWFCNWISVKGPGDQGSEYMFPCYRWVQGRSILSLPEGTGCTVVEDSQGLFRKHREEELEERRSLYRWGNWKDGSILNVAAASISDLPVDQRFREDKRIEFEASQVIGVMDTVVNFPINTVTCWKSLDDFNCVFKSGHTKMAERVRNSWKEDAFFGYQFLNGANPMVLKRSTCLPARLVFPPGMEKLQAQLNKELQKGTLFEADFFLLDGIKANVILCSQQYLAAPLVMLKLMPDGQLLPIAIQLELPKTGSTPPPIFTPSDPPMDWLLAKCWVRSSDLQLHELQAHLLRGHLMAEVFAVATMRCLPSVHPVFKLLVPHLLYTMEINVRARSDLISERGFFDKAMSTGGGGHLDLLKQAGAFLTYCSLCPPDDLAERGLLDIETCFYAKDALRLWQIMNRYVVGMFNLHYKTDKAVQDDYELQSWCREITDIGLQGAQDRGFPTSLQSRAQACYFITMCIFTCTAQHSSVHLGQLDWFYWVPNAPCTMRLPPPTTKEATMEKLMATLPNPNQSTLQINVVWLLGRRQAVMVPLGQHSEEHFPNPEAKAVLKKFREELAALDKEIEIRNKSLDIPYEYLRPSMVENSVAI
Kind of test: In vitro inhibitory activity against rat platelet 12-lipoxygenase at 10 uM. An outline of the steps:
(§2)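 Cell-free cytosolic 12-lipoxygenase from Sprague-Dawley rat platelets (0.4 mg/mL), preincubated 5 min at 30 °C with compound in DMSO (≤0.1% final), 25 mM Tris pH 7.4, 1 μM indomethacin, 100 μM glutathione; reaction started with 6 μM [14C]arachidonic acid and quenched with citric acid/NDGA after 3 min. 12-HETE isolated by TLC and counted by scintillation; % inhibition, duplicate.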

In test [8] the target is T4, Polyunsaturated fatty acid 5-lipoxygenase (Rattus norvegicus). Kind of test: In vitro inhibitory activity against polymorphonuclear leukocyte 5-lipoxygenase in rat cell at 1 uM. In outline:
as §1

The target of test [9] is T6, Arachidonate 12-lipoxygenase (Rattus norvegicus). As to the kind of experiment: In vitro inhibitory activity against rat platelet 12-lipoxygenase at 100 uM. In outline: as §2

Here are results for 18 compounds from ChEMBL document CHEMBL1124558, “Differential effects of a series of hydroxamic acid derivatives on 5-lipoxygenase and cyclooxygenase from neutrophils and 12-lipoxygenase from platelets and their in vivo effects on inflammation and anaphylaxis” (J Med Chem, 1989).

Usually IC50 stands for the concentration needed to halve the response being measured. The term inhibition in vivo denotes the relative decrease from the control value, in per cent. Broadly, the Inhibition is the relative decrease from the control value, in per cent. In general, inhibition refers to how much of the control response was suppressed. As for `O=C(CCCc1ccccc1)N(O)Cc1ccccc1`, the IC50 was found to be 130 nM in test [1] and 150 nM in test [2]. The compound further came in with an inhibition in vivo at 200 mg/kg in the test on Cavia porcellus of 0%. Also, the Inhibition in the test on Mus musculus was 51%. Besides, the inhibition in test [3] was found to be 18%.

Compound `O=C(CCOc1ccccc1)N(O)CCc1ccccc1` gave an inhibition in test [4] of 18%. Besides, the results for the IC50 in test [1] and in test [2] were 300 nM and 250 nM, respectively.

As to `O=C(COc1ccccc1)N(O)CCc1ccccc1`, in test [4], the inhibition is 65%. The half-maximal inhibitory concentration (IC50) in test [1] worked out at 1200 nM; in [2] it was 1000 nM.

With `COc1ccc(CCCC(=O)N(C)O)cc1`, the IC50 worked out at 1300 nM in test [1] and 300 nM in test [2]. Also, testing at 200 mg/kg with Cavia porcellus gave an inhibition in vivo of 60%. The Inhibition in the test on Mus musculus is 67%. Besides, the inhibition in [3] is below 10%.

`CC(C)Cc1ccc(C(C)C(=O)N(O)Cc2ccccc2)cc1` (stereo unspecified) returned an inhibition in test [4] of 20%. Further, the IC50 in [1] was determined as 2000 nM; in test [2], 1000 nM.

For `CC(C(=O)N(O)CCc1ccccc1)c1cccc(OCc2ccccc2)c1` (stereo unspecified), the half-maximal inhibitory concentration (IC50) in test [1] turned out to be 100 nM; in test [2] it was 300 nM. In [3], this compound came in with an inhibition below 10%.

As to `CC(C)Cc1ccc(C(C)C(=O)N(Cc2ccccc2)OCc2ccccc2)cc1` (stereo unspecified), the inhibition in [5] is below 10%; in test [6] it was below 10%; in [7], below 10%; in test [3], 39%.

Consider `O=C(Cc1ccc(OCc2ccccc2)cc1)NO`, for which the inhibition in test [8] amounted to 3%; in test [3], 16%.

For the compound `COc1ccc(CC(=O)N(O)CCc2ccccc2)cc1`, the 50% inhibitory concentration (IC50) in test [1] worked out at 2500 nM; in test [2], 1000 nM. The same compound yielded an Inhibition in the test on Mus musculus of 51%. Also, the inhibition in [3] was 48%.

For `O=C(CCCCc1ccccc1)N(O)Cc1ccccc1`, the IC50 in [1] is 150 nM; in test [2] it was 50 nM. The compound further gave an Inhibition in the test with Mus musculus of 52%. Also, the inhibition in test [3] was determined as 50%.

Consider `O=C(Cc1ccc(OCc2ccccc2)cc1)N(O)CCCc1ccccc1`, for which the half-inhibitory concentration (IC50) worked out at 600 nM in test [1] and 500 nM in test [2]. The Inhibition in the test on Mus musculus is 12%. In addition, the inhibition in test [3] was below 10%.

With `CCC(Cc1ccccc1)N(O)C(=O)Cc1ccc(OCc2ccccc2)cc1` (stereo unspecified), the concentration for half-maximal inhibition (IC50) in test [1] came to 3000 nM; in [2], 2500 nM. For the same compound, the results for the inhibition in test [9] and in test [3] were below 10% and 44%, respectively. Moreover, the Inhibition in the test with Mus musculus is listed as 38%.

For `O=C(CCc1ccccc1)N(O)CCCc1ccccc1`, the inhibition in [4] came out at 15%. Also, the 50% inhibitory concentration (IC50) in test [1] and in test [2] was 100 nM throughout. In the test with Cavia porcellus, this compound had an inhibition in vivo at 200 mg/kg of 0%. Moreover, the Inhibition with Mus musculus was 67%.

Take `CCOC(=O)CCCN(O)C(=O)CCCc1ccccc1`: the figures for the IC50 in test [1] and in test [2] were 500 nM and 300 nM, respectively. In the test on Mus musculus, this compound yielded an Inhibition of 54%. In test [3], the inhibition was found to be 44%.

`CN(O)C(=O)CCCCc1ccccc1`: the half-maximal inhibitory concentration (IC50) in test [1] was 250 nM; in test [2] it was 110 nM. For the same compound, the inhibition in vivo at 200 mg/kg in the test on Cavia porcellus turned out to be 9%. The Inhibition in the test on Mus musculus was 77%. Also, in test [3], the inhibition is below 10%.

As to `COc1ccc(CCCC(=O)N(O)CCc2ccccc2)cc1`, the concentration for half-maximal inhibition (IC50) in test [1] is 250 nM; in [2], 120 nM. Besides, in the test with Cavia porcellus, testing at 200 mg/kg gave an inhibition in vivo of 0%. The same compound gave an Inhibition with Mus musculus of 64%.

With `O=C(O)CCCN(O)C(=O)CCCc1ccccc1`, the results for the inhibition in [5], in [9] and in test [3] were 1%, 15% and below 10%, respectively. The Inhibition with Mus musculus was 34%.

As for `CN(O)C(=O)Cc1cccc(OCc2ccc3ccccc3n2)c1`, the inhibition in test [4] came to 30%. For the same compound, the IC50 amounted to 1000 nM in test [1] and 80 nM in test [2]. This compound also came in with an Inhibition in the test with Mus musculus of 68%.
